Measurements reported in PMC7113734 (Antiviral Research, 2016).
Where two headings read alike, the source gives them in different places.

Assays:
[1] = system: drug-resistant HIV-1 strains; assay: Antiviral activity against drug-resistant HIV-1 strains in MT-4; assay type: cell-based; conditions: MT-4
[2] = system: MT-4 cells; assay: Toxicity to MT-4 cells; assay type: cell-based; conditions: all assays
[3] = system: drug resistant clinical HIV isolates; assay: Antiviral activity against drug-resistant HIV-1 in PBMCs; assay type: cell-based; conditions: Human immunodeficiency virus 1, PBMC
[4] = system: HIV attachment to HeLa-CD4-LTR-β-gal cells; assay: Attachment inhibition assay; assay type: cell-based, HIV-1; conditions: Human immunodeficiency virus 1, read-out: Attachment inhibition EC50 ± SD
[5] = system: HL2/3 cells expressing HIV-1 gp120 and gp41 fusing with HeLa-CD4-LTR-β-gal cells; assay: Fusion inhibition assay; assay type: cell-based; conditions: Human immunodeficiency virus 1, HL2/3, read-out: Fusion inhibition EC50 ± SD
How it was run: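 HeLa-CD4-LTR-β-Gal cells incubated with test compound for 1 h at 37°C/5% CO2, then co-cultured 48 h with HL2/3 cells. Cells lysed and β-galactosidase expression measured by chemiluminescent Gal-Screen.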

[6] = biological target: wild type HIV-1 RT (Human immunodeficiency virus type 1 group M subtype B, UniProt P04585); assay: Biochemical RT inhibition assay
[7] = biological target: HIV-1 integrase (Human immunodeficiency virus type 1 group M subtype B, UniProt P04585); assay: HIV-1 integrase inhibition assay; assay type: biochemical
[8] = biological target: HIV-1 protease (Human immunodeficiency virus type 1 group M subtype B, UniProt P04585); assay: HIV-1 protease inhibition assay; assay type: biochemical
[9] = system: HIVIIIB; assay: Cell-to-cell virus transmission assay in CEM-SS cells; assay type: cell-based, HIV-1
[10] = system: HIV strain 92US727; assay: Cell-to-cell virus transmission assay in fresh human PBMCs; assay type: cell-based, HIV-1
How it was run: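 HIV-infected fresh human PBMCs treated 3 days with six concentrations of test compound. Passaged every 3 days for three passages at fixed compound concentration; 80% of culture volume replaced with fresh compound-containing medium and uninfected cells. Cell-free supernatants collected on sub-culture days for RT activity and extracellular p24 antigen. TCID50 per passage by endpoint dilution.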

[11] = system: IIIB strain of HIV-1 in CEM-SS cells; assay: Combination drug interaction evaluation; assay type: cell-based
How it was run: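 CEM-SS cells infected with HIV-1 IIIB; inhibition of cytopathic effect measured for the test compound in two-drug combinations with known anti-HIV agents. Efficacy and toxicity analysed by Prichard–Shipman MacSynergy II. Expected additive inhibition computed from each agent's single-agent dose–response; inhibition above expected at each concentration calculated at 95%, 99% and 99.9% confidence. −99 to −51 μM2% scored antagonistic; <−100 highly antagonistic.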

[12] = system: HIV-1IIIB; assay: Drug-resistant virus selection by serial dose escalation; assay type: cell-based; conditions: fourteen passages, CEM-SS cells
[13] = system: HIV-1IIIB; assay: Antiviral activity with added serum proteins in CEM-SS cells; assay type: cell-based
[14] = system: clinical HIV-1 subtype B virus 92US723; assay: Antiviral activity with added serum proteins in fresh human PBMCs; assay type: cell-based; conditions: 50% human serum, AAGP or HSA vs medium only
[15] = system: cytochrome P450 enzymes; assay: Inhibition of cytochrome P450 enzymes; assay type: in vitro ADME
[16] = biological target: hERG (Homo sapiens, UniProt Q12809); assay: Standard hERG test for cardiotoxicity
hERG, sequence (Q12809 whole entry): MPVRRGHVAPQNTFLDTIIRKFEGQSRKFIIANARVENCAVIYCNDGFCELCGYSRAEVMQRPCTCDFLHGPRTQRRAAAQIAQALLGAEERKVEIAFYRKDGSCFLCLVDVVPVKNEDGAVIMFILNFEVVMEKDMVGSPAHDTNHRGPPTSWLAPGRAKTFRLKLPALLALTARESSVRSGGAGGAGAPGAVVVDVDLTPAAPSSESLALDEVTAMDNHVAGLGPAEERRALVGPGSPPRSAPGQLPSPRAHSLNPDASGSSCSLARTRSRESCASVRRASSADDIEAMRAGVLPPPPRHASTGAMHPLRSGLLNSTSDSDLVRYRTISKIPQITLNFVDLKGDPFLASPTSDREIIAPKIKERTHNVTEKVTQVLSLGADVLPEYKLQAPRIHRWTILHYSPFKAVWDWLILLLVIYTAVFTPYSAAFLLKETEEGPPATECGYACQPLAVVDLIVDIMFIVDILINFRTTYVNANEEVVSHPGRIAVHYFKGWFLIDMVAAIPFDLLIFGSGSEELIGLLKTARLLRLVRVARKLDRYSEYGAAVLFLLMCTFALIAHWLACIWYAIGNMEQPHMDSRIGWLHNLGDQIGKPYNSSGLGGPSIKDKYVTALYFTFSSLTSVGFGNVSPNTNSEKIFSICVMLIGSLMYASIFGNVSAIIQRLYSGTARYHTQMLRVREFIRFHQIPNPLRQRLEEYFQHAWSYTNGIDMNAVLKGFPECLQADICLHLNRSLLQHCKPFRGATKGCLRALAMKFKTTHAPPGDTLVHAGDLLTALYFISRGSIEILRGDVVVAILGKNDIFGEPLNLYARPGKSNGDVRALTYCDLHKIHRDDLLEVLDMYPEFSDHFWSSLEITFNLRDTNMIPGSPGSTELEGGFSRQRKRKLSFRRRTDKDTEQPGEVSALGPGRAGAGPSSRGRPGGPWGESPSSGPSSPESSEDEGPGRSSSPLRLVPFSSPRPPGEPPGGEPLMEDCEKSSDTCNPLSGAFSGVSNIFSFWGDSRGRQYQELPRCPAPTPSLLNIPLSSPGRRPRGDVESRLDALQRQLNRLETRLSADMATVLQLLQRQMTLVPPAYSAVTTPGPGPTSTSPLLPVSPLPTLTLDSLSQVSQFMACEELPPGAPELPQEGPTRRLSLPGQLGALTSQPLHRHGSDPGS

[17] = Pharmacokinetics in rats; assay type: in vivo; conditions: male, Sprague-Dawley, rat, plasma
How it was run: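 Male Sprague-Dawley rats, n = 3 per route. Prodrug given as IV bolus (50 mg/kg, 12.5 mg/mL in 5% DMSO/50% PEG300 in saline) or PO (1000 mg/kg, […] in 2% CMC suspension). Blood sampled over 24 h into sodium fluoride plus citric acid, kept on wet ice <10 min, then centrifuged at 4 °C. Plasma stored at −80 °C; prodrug and active metabolite quantified by UPLC-MS/MS (prodrug LLOQ 0.10 ng/mL).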

[18] = in vitro; conditions: human, CC50 (cytotoxic concentration), fresh human PBMCs

Work on `CCCC(=O)OCSc1ccccc1C(=O)NCCC(N)=O` [NS1040, ((2-((3-amino-3-oxopropyl)carbamoyl)phenyl)thio)methyl butyrate] yielded an EC50 ([1]; Human immunodeficiency virus 1, read-out: Mean EC50 ± SD, AZT- and NNRTI-resistant, RT 4xAZT/L100I) of 3.54 ± 2.02 µM, an EC50 ([1]; Human immunodeficiency virus 1, read-out: Mean EC50 ± SD, AZT- and NNRTI-resistant, RT 4xAZT/Y181C) of 5.24 ± 0.18 µM and an EC50 ([1]; Human immunodeficiency virus 1, read-out: Mean EC50 ± SD, AZT-resistant, RT 4xAZT (D67N/K70R/T215Y/K219Q)) of 4.24 ± 0.91 µM. For the same compound, the EC50 ([1]; Human immunodeficiency virus 1, read-out: Mean EC50 ± SD, Atazanavir-resistant, PR I50L) was 1.27 ± 0.19 µM, the EC50 ([1]; Human immunodeficiency virus 1, read-out: Mean EC50 ± SD, Didanosine-resistant, RT L74V) was 4.59 ± 0.61 µM and the EC50 ([1]; Human immunodeficiency virus 1, read-out: Mean EC50 ± SD, Enfuviritide-resistant, Env V38A/N126K) was 5.48 ± 0.01 µM. It also gave an EC50 ([1]; Human immunodeficiency virus 1, read-out: Mean EC50 ± SD, Indinavir-, Ritonavir-resistant, PR I84V) of 3.33 ± 0.44 µM, an EC50 ([1]; Human immunodeficiency virus 1, read-out: Mean EC50 ± SD, Indinavir-, Ritonavir-resistant, PR V82A) of 6.73 ± 1.06 µM and an EC50 ([1]; Human immunodeficiency virus 1, read-out: Mean EC50 ± SD, Indinavir-, Ritonavir-resistant, PR V82F/I84V) of 3.52 ± 1.7 µM. It also gave an EC50 ([1]; Human immunodeficiency virus 1, read-out: Mean EC50 ± SD, Lamivudine-resistant, RT M184V) of 3.5 ± 1.1 µM, an EC50 ([1]; Human immunodeficiency virus 1, read-out: Mean EC50 ± SD, NNRTI-resistant, RT K103N/Y181C) of 5.19 ± 0.06 µM and an EC50 ([1]; Human immunodeficiency virus 1, read-out: Mean EC50 ± SD, NNRTI-resistant, RT K103N) of 5.02 ± 0.14 µM. It also gave an EC50 ([1]; Human immunodeficiency virus 1, read-out: Mean EC50 ± SD, NNRTI-resistant, RT L100I) of 1.61 ± 0.41 µM, an EC50 ([1]; Human immunodeficiency virus 1, read-out: Mean EC50 ± SD, NNRTI-resistant, RT V106A) of 4.07 ± 0.78 µM and an EC50 ([1]; Human immunodeficiency virus 1, read-out: Mean EC50 ± SD, NNRTI-resistant, RT V108I) of 4.7 ± 0.17 µM. It also gave an EC50 ([1]; Human immunodeficiency virus 1, read-out: Mean EC50 ± SD, NNRTI-resistant, RT V179D) of 5.01 ± 0.31 µM, an EC50 ([1]; Human immunodeficiency virus 1, read-out: Mean EC50 ± SD, NNRTI-resistant, RT Y181C) of 4.52 ± 1.07 µM and an EC50 ([1]; Human immunodeficiency virus 1, read-out: Mean EC50 ± SD, NNRTI-resistant, RT Y188C) of 4.72 ± 0.55 µM. It also gave an EC50 ([1]; Human immunodeficiency virus 1, read-out: Mean EC50 ± SD, Raltegravir-resistant, IN Q148H/G140S) of 4.16 ± 0.26 µM, an EC50 ([1]; Human immunodeficiency virus 1, read-out: Mean EC50 ± SD, Saquinavir-resistant, PR G48V/L90M) of 1.1 ± 0.32 µM and an EC50 ([1]; Human immunodeficiency virus 1, read-out: Mean EC50 ± SD, Tenofovir-resistant, RT K65R) of 5.21 ± 0.08 µM. For the same compound, the “non-toxic up to high test concentration” value [2] was greater than 100 µM, the EC50 ([3]; read-out: PBMC/HIV-1 EC50 ± SD, Multi-drug resistant AD. MDR) was 7.21 ± 4.38 µM and the EC50 ([3]; read-out: PBMC/HIV-1 EC50 ± SD, Multi-drug resistant MDR769) was 4.77 ± 0.95 µM. It also gave an EC50 ([3]; read-out: PBMC/HIV-1 EC50 ± SD, NNRTI-resistant A17R) of 10 ± 4.78 µM, an EC50 ([3]; read-out: PBMC/HIV-1 EC50 ± SD, NNRTI-resistant N119) of 5.9 ± 1.31 µM and an EC50 ([3]; read-out: PBMC/HIV-1 EC50 ± SD, PI-resistant 144-44) of 8.38 ± 5.4 µM. The EC50 ([3]; read-out: PBMC/HIV-1 EC50 ± SD, PI-resistant 1002-60) was 3.66 ± 0.28 µM, the EC50 ([3]; read-out: PBMC/HIV-1 EC50 ± SD, PI-resistant 1022-48) was 3.45 ± 2.26 µM and the EC50 ([3]; read-out: PBMC/HIV-1 EC50 ± SD, PI-resistant 1026-60) was 3.29 ± 0.57 µM. It also gave an EC50 ([3]; read-out: PBMC/HIV-1 EC50 ± SD, PI-resistant 1064-52) of 2.62 ± 1.87 µM, an EC50 ([3]; read-out: PBMC/HIV-1 EC50 ± SD, Wild Type 92US727) of 5.58 ± 0.12 µM and an EC50 [4] greater than 100 µM. The EC50 [5] was greater than 100 µM, the EC50 [6] was greater than 100 µM and the EC50 [7] was greater than 100 µM. The EC50 [8] was greater than 100 µM, the “fold less effective than MDH-1-38 at reducing cell to cell HIV transmission” value [9] was “approximately 3 fold” and the RT ([9]; Passage 1, 2 μM) was 27 cpm. It also gave a TCID50/mL ([9]; Passage 1, 2 μM) of 0 TCID50/mL, a p24 ([9]; Passage 1, 2 μM) of 725 pg/mL and an RT ([9]; Passage 2, 2 μM) of 1063 cpm. The p24 ([9]; Passage 2, 2 μM) was 85,803 pg/mL, the RT ([9]; Passage 3, 2 μM) was 7036 cpm and the TCID50/mL ([9]; Passage 3, 2 μM) was 1.31 × 10^4 TCID50/mL. For the same compound, the p24 ([9]; Passage 3, 2 μM) was 1,570,937 pg/mL, the RT ([10]; Passage 1, 5 μM) was 222 cpm and the TCID50/mL ([10]; Passage 1, 5 μM) was 4.18 × 10^2 TCID50/mL. The p24 ([10]; Passage 1, 5 μM) was 766 pg/mL, the RT ([10]; Passage 2, 5 μM) was 595 cpm and the TCID50/mL ([10]; Passage 2, 5 μM) was 6.86 × 10^3 TCID50/mL. The p24 ([10]; Passage 2, 5 μM) was 1731 pg/mL, the RT ([10]; Passage 3, 5 μM) was 9728 cpm and the TCID50/mL ([10]; Passage 3, 5 μM) was 6.52 × 10^4 TCID50/mL. For the same compound, the p24 ([10]; Passage 3, 5 μM) was 61,967 pg/mL, the mean synergy volume ([11]; in combination with amprenavir) was 111 ± 27.8 μM^2% and the mean synergy volume ([11]; in combination with enfuviritide) was 115 ± 39.5 μM^2%. It also gave a mean synergy volume ([11]; in combination with lamivudine) of 180 ± 128 μM^2%, a mean synergy volume ([11]; in combination with lopinavir) of 212 ± 62.2 μM^2% and a mean synergy volume ([11]; in combination with nelfinavir) of 282 ± 61.5 μM^2%. For the same compound, the mean synergy volume ([11]; in combination with ritonavir) was 143 ± 33.5 μM^2%, the mean synergy volume ([11]; in combination with stavudine) was 110 ± 68 μM^2% and the “selection of resistant virus” value [12] was “did not result in resistance”. The “fold decrease in potency” value ([13]; in the presence of 50% human AB serum) was roughly 4.5 fold, the “fold decrease in potency” value ([13]; in the presence of HSA (10 mg/mL)) was “did not exhibit a significant decrease in potency” and the “change in antiviral activity with serum protein additives” value [14] was “no significant change in antiviral activity”. The “inhibition of cytochrome P450 enzymes” value [15] was “neither NS1040 nor MDH-1-38 had significant inhibitory activity”, the “hERG test for cardiotoxicity” value [16] was “negative” and the concentration at 1 h ([17]; iv, 50 mg/kg) was less than 0.1 ng/mL. It also gave a concentration at 0.75 h ([17]; po, 1000 mg/kg) of less than 0.1 ng/mL and a CC50 [18] greater than 216 µM.
